This is an account of results in PubChem BioAssay AID624268 (The Scripps Research Institute Molecular Screening Center, 2012).

Molecules are shown by their SMILES. Out of some 360,000 compounds screened, about 1,500 (0.42%) were called active. The list comes from a sample in which actives are over-represented; it also holds similar structures and randomly drawn compounds. Values without a mark were called inactive.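 The calls were made as follows: active = inhibition above a per-plate cutoff of the control wells' mean inhibition plus 3 SD (cut at about 5.5% in these data); inactive = the rest.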

The experiment concerns methionyl-tRNA synthetase (Trypanosoma brucei brucei). Briefly: inhibition of trypanosome methionyl-tRNA synthetase – biochemical, luminescence, primary screen (AID 624268).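 Also: 0% = DMSO wells median and 100% = median of wells with control inhibitor compound.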 To be noted: purified T. brucei MetRS, ATP depletion, Kinase-Glo luminescence; at 11.9 µM; active compounds read high. In outline: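 Material – parasite MetRS enzyme · Medium – HEPES-MgCl2-KCl buffer plus DTT, spermine, BSA, pyrophosphatase · Reagent – ATP, methionine and E. coli bulk tRNA substrates · Times – 15 min enzyme-compound preincubation, 2 h reaction, 10 min detection, 25 °C · Measured by – luminescence of leftover ATP · Evaluation – percent inhibition relative to median high and low control wells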
(In general: Kinase-Glo measures the ATP left after a reaction by luminescence.)
A word on the inhibition: it is the change of the read-out against control, counted positive when it falls. Regarding `Cc1cc(=O)n2nc(N3CCC(C(=O)Nc4c(F)c(F)c(F)c(F)c4F)CC3)sc2n1`, the inhibition was -0.7%.
As for `Cc1ccc(O)c(CNc2nc3ccccc3[nH]2)c1`, the figure is 72.6% (active).
As for `Cn1nc(C(F)(F)F)c(-c2ccc(F)cc2)c1NC(=O)CSCC(=O)O`, the figure is -1.21%; as for `O=C(CSc1nnc(-c2c[nH]c3ccccc23)o1)c1ccccc1`, 0.1%.
Then `Cc1nn(Cc2ccccc2)c(C)c1C(=O)NCCCN1CCCC1=O`, with -0.02%; and `O=C(Nc1ccccc1)Nc1nnc(COc2ccccc2F)s1`, with 17.3% (active).
As to `CN(C(=O)CSc1nnc(-c2ccc(C(C)(C)C)cc2)n1C)C1CCS(=O)(=O)C1` (configuration not stated), the inhibition is -0.23%.
For the compound `C[C@H]1CN(c2ccc(Br)cc2)C(=O)[C@@H]1CC(=O)Nc1ccc(Br)cc1`, the inhibition is -0.7%.
As to `CCn1c(SCC(=O)N/N=C/C=C/c2ccccc2[N+](=O)[O-])nnc1-c1ccccc1`, the inhibition was 0.33%.
With `Cc1ccc(C)c(N2C(=O)CS/C2=N\NC(=O)c2ccccc2Cl)c1`, the inhibition is -0.16%.
Then `O=c1c(-c2ccc(Cl)cc2)[n+]([O-])c2ccccc2n1OCc1nc2ccccc2[nH]1`, with -0.49%; and `Cc1cc(C)cc(NC(=O)NCc2ccccn2)c1`, with -0.48%; and `CCOC(=O)C1=C(c2ccccc2)NC(=O)NC1c1cc(OCC)c(O)c([N+](=O)[O-])c1` (configuration not stated), with -0.17%.
Then `Clc1ccc(-c2cc(-c3ccccn3)on2)c(Cl)c1`, with 0.55%; and `Cc1csc(=O)n1CCC(=O)OCC(=O)NNC(=O)c1ccc(Br)cc1`, with -0.33%; and `O=C(NCc1cccc(CNC(=O)Nc2cccc(O)c2)c1)Nc1cccc(O)c1`, with 8.03% (active).
As to `CCOC(=O)CC1=CC(=O)Nc2ccccc2N1`, the inhibition was -0.37%.
Then `CC1CN(S(=O)(=O)c2cccc(C(F)(F)F)c2)CN1C(=O)N1CCOCC1` (configuration not stated), with -0.97%.
As for `CC(C)(C)c1ccc(/C=C2\SC(=O)N=C2N)cc1`, the figure is 19.9% (active); as for `O=Cc1c(NCCCN2CCCC2=O)c2ccccc2[nH]c1=O`, -0.57%.
On to `Cc1ccc(C2CC(c3cccc(Br)c3)n3nc(N)nc3N2)cc1` (configuration not stated), for which the inhibition was -0.23%.
As for `COC(=O)CN1C(=S)N(c2ccccc2)C(=O)C1CC(=O)Nc1ccc(Cl)cc1` (configuration not stated), the inhibition is 12% (active).
Take `NC(=S)NN=Cc1ccc(OC(=O)COc2cc(Cl)c(Cl)cc2Cl)cn1`: the inhibition was 0.02%.
Then `O=C1CSc2ccc(C(=O)NCc3ccccn3)cc2N1`, with -0.41%; and `O=C(/C=C(O)/C=C/c1ccc(O)cc1)/C=C/c1ccc(O)cc1`, with -0.28%.
Turning to `CN(C(=O)CSc1nnc(-c2ccc3c(c2)OCO3)o1)C1CCS(=O)(=O)C1` (configuration not stated), the inhibition is -0.28%.
Turning to `CSc1nsc(NC(=O)Nc2ccccc2)n1`, the inhibition was 19.9% (active).
Then `O=C(CC(O)(C(F)(F)F)C(F)(F)F)Nc1ccc(Cl)c(Cl)c1`, with 1.83%; and `O=S(=O)(c1ccc(Cl)cc1)c1nc(-c2ccccc2F)oc1NCCN1CCOCC1`, with -0.33%; and `Cc1ccc(-c2cnc(C(O)c3cc(Cl)cc(Cl)c3)[nH]2)cc1` (configuration not stated), with 40.4% (active).
Then `COc1ccc(CNC(=O)C(C)NCc2ccccc2Cl)cc1` (configuration not stated), with -0.92%.
For the compound `CSc1ncccc1C(=O)NCC(c1ccco1)N1CCCCC1` (configuration not stated), the inhibition is 0.26%.
On to `O=C(Nc1nsc(-c2ccccc2)n1)c1ccncc1`, for which the inhibition is -1.68%.
Consider `CC(=O)Nc1ccc(NC(=O)[C@@H](NC(=O)c2cccc(C)c2)C(C)C)cc1`, for which the inhibition was -0.8%.
In the case of `O=C(NNS(=O)(=O)c1ccc(F)cc1)C1CCCCC1`, the inhibition is -0.24%.
With `CN1CCN(S(=O)(=O)c2ccc3[nH]cc(C(=O)O)c(=O)c3c2)CC1`, the inhibition is 1.71%.
Then `CCCS(=O)(=O)NC(=O)C1(C)CCCN(C(=O)c2ccnc(Cl)c2)C1` (configuration not stated), with -0.05%; and `O=C(c1ccc(NS(=O)(=O)c2ccc3[nH]c(=O)[nH]c3c2)cc1)N1CCCCC1`, with -0.5%; and `COc1cccc(NC(=O)CN(C)C(=O)c2cc(C3CC3)nn2-c2ccccc2)c1`, with -0.11%.
Then `Cc1csc(/N=C/N(C)C)c1C#N`, with -0.21%.
Then `COc1ccc(C2CC(c3ccc(Cl)cc3Cl)Nc3nc(N)nn32)cc1OC` (configuration not stated), with 9.33% (active).
As for `CN(CC(=O)NCCc1ccc(S(N)(=O)=O)cc1)CC(=O)Nc1ccc(Cl)cc1`, the inhibition was -0.04%.
As for `Cc1cc(O)c(NC(=O)c2ccc(C)c([N+](=O)[O-])c2)cc1C`, the figure is -1.17%; as for `COc1cc(C2C(C#N)=C(C)NC3=C2C(=O)CC(C)(C)C3)ccc1O` (configuration not stated), -1.19%; as for `CC(=O)c1ccc(NC(=O)c2ccc(-n3cncn3)c([N+](=O)[O-])c2)cc1`, 36.6% (active).
As for `Cc1ccccc1OCC(=O)NNC(=O)c1cc(S(=O)(=O)N(C)C)ccc1N1CCCC1`, the inhibition is -0.26%.
As to `O=C(NCc1ccco1)c1sc2cccc(F)c2c1Cl`, the inhibition was -1.04%.
As for `O=C(NNC(=O)c1ccc(Cl)cc1Cl)c1cccs1`, the figure is -0.62%.
As for `CCOC(=O)CSc1nc2ccc(C)cc2n2cnnc12`, the figure is -0.42%.
As for `Cc1ccc(S(=O)(=O)c2c[nH]c3ccc(C)cc3c2=O)cc1`, the inhibition is 8.92% (active).
Then `COc1cccc(CC2(CO)CCN(Cc3cnc(-c4cccc(C)c4)nc3)CC2)c1`, with -0.01%.
`Nc1cc(N)nc(SCc2cccc(F)c2)n1`: the inhibition was -0.35%.
Turning to `CN1CCCN(C(=O)C2CCCCC2)CC1`, the inhibition was -0.59%.
As for `O=c1c2ccccc2nc2n1C(CSCc1cccc(C(F)(F)F)c1)CS2` (configuration not stated), the figure is -1%; as for `OC(c1ccc(Cl)c(F)c1)c1ncc(-c2ccccc2Cl)[nH]1` (configuration not stated), 0.44%; as for `CC(=O)Nc1cc(-c2cccc(CO)c2)cn2c(-c3cccc(C(F)(F)F)c3)cnc12`, -0.15%.
In the case of `O=C(CCCOc1ccc(Cl)cc1Cl)NNC(=O)C1CCC1`, the inhibition was 1.44%.
